In ChEMBL document CHEMBL1155046, “Chemical constituents of Aristolochia constricta: antispasmodic effects of its constituents in guinea-pig ileum and isolation of a diterpeno-lignan hybrid” (2008):

Columns and labels:
Ileum [1] = assay: Antispasmodic activity in guinea pig ileum assessed as inhibition of electrically-induced smooth muscle contraction; type: functional, Cavia porcellus
Outline: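 Male albino guinea-pig ileum (300-450 g) held under 1 g tension in Krebs-Henseleit at 38.5 °C, gassed 95% O2/5% CO2. Transmural stimulation through platinum ring electrodes: supramaximal 38.6 V, 0.2 Hz, 0.3 ms square pulses. Once twitch was stable, compounds added cumulatively at 10, 30, 100 µM. Isotonic recording, contraction as % of control. IC50 calculated. Mean ± SEM from 4-5 animals. DMSO vehicle <1% final.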

Ileum [2] = assay: Antispasmodic activity in guinea pig ileum assessed as inhibition of acetylcholine-induced smooth muscle contraction; type: functional, Cavia porcellus
Outline: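 Ileum from male albino guinea pigs (300-450 g) in Krebs-Henseleit solution, 1 g tension, 10 mL bath, 38.5 °C, 95% O2/5% CO2. After 0.5 h equilibration, checked with 3 µM ACh three times. Samples (10, 30, 100 µM) added noncumulatively 20 min before 3 µM ACh. Contraction recorded isotonically, expressed as % of untreated ACh height. IC50 calculated. Mean ± SEM, 4-5 animals. DMSO <1% final.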

Compound	IC50 (Ileum [1])	IC50 (Ileum [2])
O[C@H]1OC[C@H](Cc2ccc3c(c2)OCO3)[C@H]1Cc1ccc2c(c1)OCO2	51.6 µM	23.6 µM
C=C1C[C@@]23CC[C@H]4[C@@](C)(CCC[C@]4(C)C(=O)O)[C@@H]2CCC1C3	28.2 µM	25.4 µM
COc1cc(C[C@H]2C(=O)OC[C@@H]2Cc2ccc3c(c2)OCO3)ccc1O	58.3 µM	26.8 µM
COc1cc2c(cc1C)C(=O)CCC2C (single isomer, unassigned; (+))	> 100 µM	89.8 µM
COc1cccc2c1cc([N+](=O)[O-])c1c(C(=O)O)cc3c(c12)OCO3 [ARISTOLOCHIC ACID]	64 µM	> 100 µM
OC[C@H](Cc1ccc2c(c1)OCO2)[C@H](CO)Cc1ccc2c(c1)OCO2 [DIHYDROCUBEBIN]	> 100 µM	40.4 µM
O=C1OC[C@H](Cc2ccc3c(c2)OCO3)[C@H]1Cc1ccc2c(c1)OCO2 [HINOKININ]	69.8 µM	27.3 µM

More lines, now with the values ahead:

IC50 (Ileum [1])	IC50 (Ileum [2])	Compound
> 100 µM	> 100 µM	CC1(C)CCC[C@]2(C)[C@@H]1CC[C@]13C=C(COC4OC[C@H](Cc5ccc6c(c5)OCO6)[C@H]4Cc4ccc5c(c4)OCO5)[C@@H](CC[C@H]12)C3 (some centres undefined)
34.1 µM	> 100 µM	CC1(C)CCC[C@]2(C)[C@@H]1CC[C@]13C=C(CO)[C@@H](CC[C@H]12)C3
52.8 µM	39.5 µM	COc1cc(C[C@H]2CO[C@@H](O)[C@@H]2Cc2ccc3c(c2)OCO3)ccc1O
> 100 µM	> 100 µM	CC1(C)CCC[C@]2(C)[C@@H]1CC[C@@]13C[C@H](CC[C@H]12)[C@@](O)(CO)C3
0.25 µM	0.28 µM	COc1ccc(CCN(C)CCCC(C#N)(c2ccc(OC)c(OC)c2)C(C)C)cc1OC (centres undefined) [VERAPAMIL]
